Assay results as given in ChEMBL document CHEMBL1649531, “In vitro activity of garenoxacin against Streptococcus pneumoniae mutants with characterized resistance mechanisms” (2009).
In brackets after ≈: the same amount, converted by molar mass.

Experiments:
Assay type in all cases: functional
[1] = test system: Streptococcus pneumoniae; test: Antibacterial activity against Streptococcus pneumoniae W002 harboring wild-type parC and gyrA genes assessed as mutation prevention concentration after 48 hrs
Method in brief: (§1)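 A 200 μl culture at 10 log10 CFU/ml was spread on Mueller-Hinton II agar with 5% sheep blood containing drug at a range of concentrations, then incubated at 37°C in 5% CO2. MPC was taken as the lowest concentration preventing colony formation after 48 h. Determinations were done in duplicate.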

[2] = test system: Streptococcus pneumoniae; test: Antibacterial activity against Streptococcus pneumoniae D002 harboring parC Ser79Phe and gyrA Ser81Phe mutant genes assessed as mutation prevention concentration after 48 hrs; method in brief: as §1
[3] = test system: Streptococcus pneumoniae; test: Antibacterial activity against Streptococcus pneumoniae W001 harboring wild-type parC and gyrA genes assessed as mutation prevention concentration after 48 hrs; method in brief: as §1
[4] = test system: Streptococcus pneumoniae; test: Antibacterial activity against Streptococcus pneumoniae S001 harboring parC Asp83Asn mutant and wild-type gyrA genes assessed as mutation prevention concentration after 48 hrs; method in brief: as §1
[5] = test system: Streptococcus pneumoniae; test: Antibacterial activity against Streptococcus pneumoniae S003 harboring wild-type parC and gyrA Ser81Phe mutant genes assessed as mutation prevention concentration after 48 hrs; method in brief: as §1
[6] = test system: Streptococcus pneumoniae; test: Antibacterial activity against Streptococcus pneumoniae S004 harboring wild-type parC and gyrA Gly85Asn mutant genes assessed as mutation prevention concentration after 48 hrs; method in brief: as §1
[7] = test system: Streptococcus pneumoniae; test: Antibacterial activity against Streptococcus pneumoniae S002 harboring parC Ser79Phe mutant and wild-type gyrA genes assessed as mutation prevention concentration after 48 hrs; method in brief: as §1
[8] = test system: Streptococcus pneumoniae; test: Antibacterial activity against Streptococcus pneumoniae D001 harboring parC Ser79Phe and gyrA Gly85Lys mutant genes assessed as mutation prevention concentration after 48 hrs; method in brief: as §1
[9] = test system: Streptococcus pneumoniae; test: Antibacterial activity against Streptococcus pneumoniae W001 harboring wild-type parC and gyrA genes
[10] = test system: Streptococcus pneumoniae; test: Antibacterial activity against Streptococcus pneumoniae S004 harboring wild-type parC and gyrA Gly85Asn mutant genes
[11] = test system: Streptococcus pneumoniae; test: Antibacterial activity against Streptococcus pneumoniae D002 harboring parC Ser79Phe and gyrA Ser81Phe mutant genes
[12] = test system: Streptococcus pneumoniae; test: Antibacterial activity against Streptococcus pneumoniae S001 harboring parC Asp83Asn mutant and wild-type gyrA genes
[13] = test system: Streptococcus pneumoniae; test: Antibacterial activity against Streptococcus pneumoniae D001 harboring parC Ser79Phe and gyrA Gly85Lys mutant genes
[14] = test system: Streptococcus pneumoniae; test: Antibacterial activity against Streptococcus pneumoniae S002 harboring parC Ser79Phe mutant and wild-type gyrA genes
[15] = test system: Streptococcus pneumoniae; test: Antibacterial activity against Streptococcus pneumoniae S003 harboring wild-type parC and gyrA Ser81Phe mutant genes
[16] = test system: Streptococcus pneumoniae; test: Antibacterial activity against Streptococcus pneumoniae W002 harboring wild-type parC and gyrA genes

Row | SMILES | Activity [1] | Activity [2] | Activity [3] | Activity [4] | Activity [5] | Activity [6] | Activity [7] | Activity [8] | MIC [9] | MIC [10] | MIC [11] | MIC [12] | MIC [13] | MIC [14] | MIC [15] | MIC [16]
1 | C[C@H]1COc2c(N3CCN(C)CC3)c(F)cc3c(=O)c(C(=O)O)cn1c23.C[C@H]1COc2c(N3CCN(C)CC3)c(F)cc3c(=O)c(C(=O)O)cn1c23.O [LEVOFLOXACIN] | 2 µg/mL | 128 µg/mL | 2 µg/mL | 16 µg/mL | 32 µg/mL | 32 µg/mL | 16 µg/mL | 128 µg/mL |  |  |  |  |  |  |  | 
2 | COc1c(N2CCNC(C)C2)c(F)cc2c(=O)c(C(=O)O)cn(C3CC3)c12 (centres undefined) [GATIFLOXACIN] | 0.5 µg/mL | 16 µg/mL | 0.5 µg/mL | 4 µg/mL | 8 µg/mL | 8 µg/mL | 4 µg/mL | 16 µg/mL | 0.12 µg/mL (≈ 0.32 µM) | 0.25 µg/mL (≈ 0.666 µM) | 8 µg/mL (≈ 21.3 µM) | 0.25 µg/mL (≈ 0.666 µM) | 4 µg/mL (≈ 10.7 µM) | 0.12 µg/mL (≈ 0.32 µM) | 0.12 µg/mL (≈ 0.32 µM) | 0.12 µg/mL (≈ 0.32 µM)
